Source: article PMC6500982 (Cancer Science, 2019)
Entries after “also recorded” stand apart in the source; their conditions may differ.

How the values were obtained:
[1] = molecular target: Bruton's tyrosine kinase (BTK) (Homo sapiens, UniProt Q06187); type: in vivo
Summary of the method: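 PBMCs isolated from blood drawn pre-dose and 2 hours post-dose on Cycle 1 Day 1 were analysed by western blot with anti-pBTK, anti-BTK and anti-β-actin antibodies. pBTK band intensity was quantified by imaging analyzer, normalised to β-actin, and expressed relative to the pre-dose Day 1 level (set as 100%).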

[2] = tested on: TMD8 transplanted mouse tumor model; conditions: cited from earlier work
[3] = Pharmacokinetics of plasma tirabrutinib, Cycle 1 Day 1 and Day 28; type: in vivo, human
[4] = tested on: ABC‐DLBCL cell line, TMD8; conditions: cited from earlier work
[5] = tested on: relapsed/refractory B‐cell NHL and CLL; test: Efficacy; type: in vivo, human; conditions: for Partial response (VGPR or PR): includes lymphocytosis assessed as modified PR
Summary of the method: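 Open-label, multicenter, non-randomised study in Japanese adults (≥20 y) with relapsed/refractory B-cell NHL (DLBCL, MCL, FL, MZL, WM/LPL) or CLL/SLL. Oral test compound was given at 160, 320 or 480 mg QD, or 300 mg BID, until progression, unacceptable AEs or consent withdrawal. Best response was graded per International Workshop Criteria for NHL, WM and CLL. ORR was CR plus PR, including PR with residual lymphocytosis, with Clopper–Pearson 95% CIs. Analysis included all patients receiving ≥1 dose.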

[6] = DLBCL, 3 patients who received 300 mg BID

Sequence of Bruton's tyrosine kinase (BTK) (Q06187 whole entry): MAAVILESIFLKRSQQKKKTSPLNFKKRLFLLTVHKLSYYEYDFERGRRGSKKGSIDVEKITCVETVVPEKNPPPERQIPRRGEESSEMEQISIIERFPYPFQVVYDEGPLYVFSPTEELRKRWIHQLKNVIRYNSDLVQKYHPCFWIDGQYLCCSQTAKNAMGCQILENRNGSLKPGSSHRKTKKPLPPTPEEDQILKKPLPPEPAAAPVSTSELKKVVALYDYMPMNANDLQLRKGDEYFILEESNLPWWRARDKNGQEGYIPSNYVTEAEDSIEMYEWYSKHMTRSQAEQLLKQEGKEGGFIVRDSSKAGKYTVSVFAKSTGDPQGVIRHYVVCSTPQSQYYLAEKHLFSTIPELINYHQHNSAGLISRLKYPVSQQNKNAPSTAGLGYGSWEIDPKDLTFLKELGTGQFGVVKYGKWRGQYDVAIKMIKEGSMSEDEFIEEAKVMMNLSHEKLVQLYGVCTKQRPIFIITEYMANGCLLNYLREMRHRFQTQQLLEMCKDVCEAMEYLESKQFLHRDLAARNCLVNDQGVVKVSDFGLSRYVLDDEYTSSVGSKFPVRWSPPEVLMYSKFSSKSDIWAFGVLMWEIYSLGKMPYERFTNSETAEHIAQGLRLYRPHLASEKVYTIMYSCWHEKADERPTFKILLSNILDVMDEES

SMILES: CC#CC(=O)N1CC[C@@H](n2c(=O)n(-c3ccc(Oc4ccccc4)cc3)c3c(N)ncnc32)C1 [tirabrutinib]
- Expression level of pBTK in PBMC ([1]; 11 patients with confirmed basal pBTK expression, doses ≥160 mg QD): suppressed the expression level of pBTK in all 11 patients; also recorded: fully suppressed
- pBTK suppression ([1]; patients other than the CLL patient, 2 hours post–dose on Day 1 of Cycle 1): Complete suppression
- Cytostatic properties in vivo [2]: cytostatic properties
- Pharmacokinetics linearity ([3]; 160 mg QD to 300 mg BID): linear
- Increase in Cmax and AUC with dose ([3]; 160 to 480 mg QD): increased in a dose‐dependent manner
- Arithmetic mean trough plasma concentration, 300 mg BID vs 480 mg QD ([3]; C1D28): 3.2 fold
- Accumulation following multiple doses ([3]; Day 28 vs Day 1): little accumulation
- Cytostatic properties in vitro [4]: cytostatic properties
- Complete response (CR, CRu, CRi) ([5]; 160 mg QD N = 3): 1 (33.3) n (%)
- Overall response (CR, CRu, CRi, VGPR or PR) ([5]; 160 mg QD N = 3): 3 (100.0) n (%)
- Partial response (VGPR or PR) ([5]; 160 mg QD N = 3): 2 (66.7) n (%)
- Complete response (CR, CRu, CRi) ([5]; 300 mg BID N = 7): 3 (42.9) n (%)
- Overall response (CR, CRu, CRi, VGPR or PR) ([5]; 300 mg BID N = 7): 4 (57.1) n (%)
- Partial response (VGPR or PR) ([5]; 300 mg BID N = 7): 1 (14.3) n (%)
- Complete response (CR, CRu, CRi) ([5]; 320 mg QD N = 3): 2 (66.7) n (%)
- Overall response (CR, CRu, CRi, VGPR or PR) ([5]; 320 mg QD N = 3): 3 (100.0) n (%)
- Partial response (VGPR or PR) ([5]; 320 mg QD N = 3): 1 (33.3) n (%)
- Complete response (CR, CRu, CRi) ([5]; 480 mg QD N = 4): 0 (.0) n (%)
- Overall response (CR, CRu, CRi, VGPR or PR) ([5]; 480 mg QD N = 4): 3 (75.0) n (%)
- Partial response (VGPR or PR) ([5]; 480 mg QD N = 4): 3 (75.0) n (%)
- Median progression‐free survival ([5]; Cohort 3 (480 mg QD)): 109 days
- Median progression‐free survival ([5]; Cohorts 1, 2 and 4): not estimable
- Number of CR ([5]; DLBCL (5 patients)): 2
- Best overall response CR, number of patients [5, 6]: 2 patients
- Best overall response stable disease, number of patients [5, 6]: 1 patient
- Number of CR ([5]; FL (5 patients)): 1
- Number of CR ([5]; MCL (4 patients)): 3
- Complete response (CR, CRu, CRi) ([5]; Total N = 17): 6 (35.3) n (%)
- Overall response (CR, CRu, CRi, VGPR or PR) ([5]; Total N = 17): 13 (76.5) n (%)
- Partial response (VGPR or PR) ([5]; Total N = 17): 7 (41.2) n (%)
- Overall response rate (≥PR) ([5]; all patients (13/17)): 76.5%
- Patients with early response within 1 month after beginning of treatment ([5]; of 13 patients who achieved PR or more): 8 patients
